From ChEMBL document CHEMBL5512639, “Insights from structure-activity relationships and the binding mode of peptidic α-ketoamide inhibitors of the malaria drug target subtilisin-like SUB1” (Eur J Med Chem, 2024)
Calls of active or inactive are those of the source. No cut-off for these calls is given here. Numbered stars: 1 amine (or outer) side, 2 acyl side, 3 side chain; on linkers, the order of the positions; unused ones are H or OH. Square brackets hold non-standard residues; d marks the D form. Peptide text beside a SMILES is read from it. * marks the point of attachment. Ala(1H-tetrazol-5-yl) = N[C@@H](Cc1nnn[nH]1)C(=O)O; Asp(3,3-Me2) = CC(C)(C(=O)O)[C@H](N)C(=O)O; Gly(cPent) = N[C@H](C(=O)O)C1CCCC1; X1 = C[C@H](N[*:1])C(=O)C(=O)[*:2]; Nva(3-Et) = CCC(CC)[C@H](N)C(=O)O; Pyrazinecarbonyl = O=C(c1cnccn1)*; tBuAla = CC(C)(C)C[C@H](N)C(=O)O; Cha = N[C@@H](CC1CCCCC1)C(=O)O; αMeL = CC(C)C[C@](C)(N)C(=O)O; Chg = N[C@H](C(=O)O)C1CCCCC1; Phg = N[C@H](C(=O)O)c1ccccc1; Tle = CC(C)(C)[C@H](N)C(=O)O; Dab = NCC[C@H](N)C(=O)O; Aib = CC(C)(N)C(=O)O; Dha = C=C(N)C(=O)O; OAll = C=CCO*

Assays:
Plasmodium falciparum [1] = experiment: Antiparasitic activity against Plasmodium falciparum infected in human Erythrocyte assessed as inhibition of merozoite egress from human Erythrocyte measured for 8 hrs by flow cytometry analysis; format: functional, organism-based
Method in brief: (§1)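 P. falciparum cultured in human RBCs, RPMI 1640 with 25 mM HEPES, 2.5% Albumax II, 100 μM hypoxanthine, 37 °C, 5% O2/5% CO2. Sorbitol-synchronized, plasmion-enriched late schizonts at 2% hematocrit, 1% parasitemia exposed to compound for 8 h. Fixed in glutaraldehyde, permeabilized, RNase-treated, stained with YOYO-1. Ring parasitemia by flow cytometry (100,000 events) vs DMSO. Triplicate; IC50 from 16 concentrations, 180 to 0.8 μM.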

[2] = Inhibition of full length recombinant Plasmodium vivax SUB1 expressed in Drosophila S2 cells using Dabsyl-KLVGADDV-SLA-EDANS as substrate measured every 2 mins for 1 hr by FRET assay
Plasmodium falciparum [3] = experiment: Antiparasitic activity against Plasmodium falciparum infected in human Erythrocyte assessed as inhibition of merozoite egress from human Erythrocyte at 100 uM measured for 8 hrs by flow cytometry analysis relative to control; format: functional; method in brief: as §1
[4] = biological target: T1, Subtilisin-like protease 1 (Plasmodium falciparum, UniProt O61142); experiment: Inhibition of full length recombinant Plasmodium falciparum SUB1 using Dabsyl-KLVSADNIDIS-EDANS as substrate measured every 2 mins for 1 hr by FRET assay
T1 sequence (O61142 whole entry): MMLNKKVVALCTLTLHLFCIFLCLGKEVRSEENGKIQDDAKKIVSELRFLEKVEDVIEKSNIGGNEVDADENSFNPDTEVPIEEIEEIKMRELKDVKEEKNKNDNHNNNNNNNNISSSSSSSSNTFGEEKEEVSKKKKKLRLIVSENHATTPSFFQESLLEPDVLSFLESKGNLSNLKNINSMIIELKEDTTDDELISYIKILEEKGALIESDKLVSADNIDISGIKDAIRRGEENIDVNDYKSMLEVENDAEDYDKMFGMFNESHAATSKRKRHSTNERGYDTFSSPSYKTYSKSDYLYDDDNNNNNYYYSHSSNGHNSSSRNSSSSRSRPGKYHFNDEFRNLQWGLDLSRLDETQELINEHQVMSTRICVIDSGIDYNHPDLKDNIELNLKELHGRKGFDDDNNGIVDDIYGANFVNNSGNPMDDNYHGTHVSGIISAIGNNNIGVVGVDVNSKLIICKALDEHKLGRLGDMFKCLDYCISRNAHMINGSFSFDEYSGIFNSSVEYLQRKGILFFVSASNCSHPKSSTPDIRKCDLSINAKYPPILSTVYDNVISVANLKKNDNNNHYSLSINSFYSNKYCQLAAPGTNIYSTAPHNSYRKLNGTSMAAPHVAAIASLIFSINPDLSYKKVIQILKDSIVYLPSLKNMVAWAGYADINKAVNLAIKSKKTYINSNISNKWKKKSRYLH

[5] = Selectivity ratio of IC50 for inhibition of full length recombinant Plasmodium vivax SUB1 expressed in Drosophila S2 cells using Dabsyl-KLVGADDV-SLA-EDANS as substrate to IC50 for inhibition of full length recombinant Plasmodium falciparum SUB1 using Dabsyl-KLVSADNIDIS-EDANS as substrate
[6] = system: Subtilisin-like protease 1 (Plasmodium vivax); experiment: Binding affinity to Plasmodium vivax SUB1 catalytic domain assessed as thermal stabilization by measuring change in melting temperature by differential scanning fluorimetry
[7] = system: Subtilisin-like protease 1 (Plasmodium vivax); experiment: Binding affinity to Plasmodium vivax SUB1 using Dabsyl-KLVGADDV-SLA-EDANS as substrate using catalytic domain assessed as bound half life by jump dilution assay
[8] = system: Subtilisin-like protease 1 (Plasmodium vivax); experiment: Binding affinity to Plasmodium vivax SUB1 using Dabsyl-KLVGADDV-SLA-EDANS as substrate using catalytic domain assessed as dissociation constant (Koff) by jump dilution assay
Plasmodium falciparum [9] = experiment: Antiparasitic activity against Plasmodium falciparum infected in human Erythrocyte assessed as inhibition of merozoite egress from human Erythrocyte at 25 uM measured for 8 hrs by flow cytometry analysis relative to control; format: functional; method in brief: as §1

| Structure (SMILES) | IC50 [2] [nM] | inhibition (Plasmodium falciparum [3]) | IC50 [4] [nM] | inhibition at 100 µM (Plasmodium falciparum [3]) [%] | also measured |
| --- | --- | --- | --- | --- | --- |
| C[C@@H](NC[C@@H](O)[C@H](Cc1ccccc1)NC(=O)c1ccc(C(=O)N2CCN(C)CC2)cc1)c1ccccc1 |  |  |  |  | IC50 (Plasmodium falciparum [1]): 1.1 nM |
| CC[C@H](C)[C@H](NC(C)=O)C(=O)N[C@H](C(=O)N[C@@H](C)C(=O)N[C@@H](C)C(=O)C(=O)N[C@@H](Cc1nnn[nH]1)C(N)=O)[C@@H](C)O (Ac-ITA[X1][Ala(1H-tetrazol-5-yl)]-NH2) | 1770 | inactive |  |  |  |
| C=CCOC(=O)CC[C@H](NC(=O)[C@H](Cc1nnn[nH]1)NC(=O)C(=O)[C@H](C)NC(=O)[C@H](C)NC(=O)[C@@H](NC(=O)[C@@H](NC(C)=O)[C@@H](C)CC)[C@@H](C)O)C(N)=O (Ac-ITA[X1][Ala(1H-tetrazol-5-yl)]E(OAll)-NH2) | 1240 |  | 24400 | 2 |  |
| C=CCOC(=O)CC[C@H](NC(=O)[C@H](CC(=O)O)NC(=O)C(=O)[C@H](C)NC(=O)C(=C)NC(=O)[C@@H](NC(=O)[C@@H](NC(C)=O)[C@@H](C)CC)[C@@H](C)O)C(N)=O (Ac-IT[Dha][X1]DE(OAll)-NH2) | 330 | inactive |  |  |  |
| C=CCOC(=O)CC[C@H](NC(=O)[C@H](CC(=O)O)NC(=O)C(=O)[C@H](C)NC(=O)[C@H](C)NC(=O)[C@H](Cc1c[nH]c2ccccc12)NC(=O)[C@@H](NC(C)=O)[C@@H](C)CC)C(N)=O (Ac-IWA[X1]DE(OAll)-NH2) | 240 |  |  | 5 |  |
| C=CCOC(=O)CC[C@H](NC(=O)[C@H](CC(=O)O)NC(=O)C(=O)[C@H](C)NC(=O)[C@H](C)NC(=O)[C@H](CCNC(=O)c1cnccn1)NC(=O)[C@@H](NC(C)=O)[C@@H](C)CC)C(N)=O (Ac-I[Dab](Pyrazinecarbonyl)A[X1]DE(OAll)-NH2) | 390 |  |  | 10 |  |
| C=CCOC(=O)CC[C@H](NC(=O)[C@H](CC(=O)O)NC(=O)C(=O)[C@H](C)NC(=O)[C@H](C)NC(=O)[C@@H](NC(=O)[C@H](CC1CCCCC1)NC(C)=O)[C@@H](C)O)C(N)=O (Ac-[Cha]TA[X1]DE(OAll)-NH2) | 4080 | inactive | 34900 |  | Ratio IC50 [5]: 9; ΔTm [6]: 6.8 °C |
| C=CCOC(=O)CC[C@H](NC(=O)[C@H](CC(=O)O)NC(=O)C(=O)[C@H](C)NC(=O)[C@H](C)NC(=O)[C@@H](NC(=O)[C@@H](NC(C)=O)C1CCCCC1)[C@@H](C)O)C(N)=O (Ac-[Chg]TA[X1]DE(OAll)-NH2) | 200 |  | 1950 | 13 | Ratio IC50 [5]: 9 |
| C=CCOC(=O)CC[C@H](NC(=O)[C@H](CC(=O)O)NC(=O)C(=O)[C@H](C)NC(=O)[C@H](C)NC(=O)[C@H](C)NC(=O)[C@@H](NC(C)=O)C1CCCC1)C(N)=O (Ac-[Gly(cPent)]AA[X1]DE(OAll)-NH2) | 58400 | inactive |  |  |  |
| CC(=O)N[C@H](C(=O)N[C@H](C(=O)N[C@@H](C)C(=O)N[C@@H](C)C(=O)C(=O)N[C@@H](CC(=O)O)C(N)=O)[C@@H](C)O)C1CCCC1 (Ac-[Gly(cPent)]TA[X1]D-NH2) | 100 |  | 550 | 32 | T1/2 [7]: 20 min; K [8]: 0.034 min⁻¹ |
| CC(=O)N[C@H](C(=O)N[C@H](C(=O)N[C@@H](C)C(=O)N[C@@H](C)C(=O)C(=O)N[C@@H](CC(=O)O)C(=O)N[C@@H](CCC(=O)O)C(N)=O)[C@@H](C)O)C1CCCC1 (Ac-[Gly(cPent)]TA[X1]DE-NH2) | 30 | inactive | 88 |  |  |
| CC[C@H](C)[C@H](NC(=O)[C@H](CC(=O)O)NC(=O)C(=O)[C@H](C)NC(=O)[C@H](C)NC(=O)[C@@H](NC(=O)[C@@H](NC(C)=O)C1CCCC1)[C@@H](C)O)C(N)=O (Ac-[Gly(cPent)]TA[X1]DI-NH2) | 14 |  | 17 | 99.8 | inhibition at 25 µM (Plasmodium falciparum [9]): 25% |
| C=CCOC(=O)CC[C@H](NC(=O)[C@H](CO)NC(=O)C(=O)[C@H](C)NC(=O)[C@H](C)NC(=O)[C@@H](NC(=O)[C@@H](NC(C)=O)C1CCCC1)[C@@H](C)O)C(N)=O (Ac-[Gly(cPent)]TA[X1]SE(OAll)-NH2) | 10900 |  | 32200 | 11 |  |
| C=CCOC(=O)CC[C@H](NC(=O)[C@@H](NC(=O)C(=O)[C@H](C)NC(=O)[C@H](C)NC(=O)[C@@H](NC(=O)[C@@H](NC(C)=O)C1CCCC1)[C@@H](C)O)C(C)(C)C(=O)O)C(N)=O (Ac-[Gly(cPent)]TA[X1][Asp(3,3-Me2)]E(OAll)-NH2) | 180 |  | 1030 | 3 |  |
| C=CCOC(=O)CC[C@H](NC(=O)[C@H](CC(=O)O)NC(=O)C(=O)[C@H](C)NC(=O)[C@H](CO)NC(=O)[C@@H](NC(=O)[C@@H](NC(C)=O)C1CCCC1)[C@@H](C)O)C(N)=O (Ac-[Gly(cPent)]TS[X1]DE(OAll)-NH2) | 500 | inactive |  |  |  |
| C=CCOC(=O)CC[C@H](NC(=O)[C@H](CC(=O)O)NC(=O)C(=O)[C@H](C)NC(=O)C(C)(C)NC(=O)[C@@H](NC(=O)[C@@H](NC(C)=O)C1CCCC1)[C@@H](C)O)C(N)=O (Ac-[Gly(cPent)]T[Aib][X1]DE(OAll)-NH2) | > 100000 | inactive |  |  |  |
| C=CCOC(=O)CC[C@H](NC(=O)[C@H](CC(=O)O)NC(=O)C(=O)[C@H](C)NC(=O)[C@H](C)NC(=O)[C@H](Cc1ccc(O)cc1)NC(=O)[C@@H](NC(C)=O)C1CCCC1)C(N)=O (Ac-[Gly(cPent)]YA[X1]DE(OAll)-NH2) | 25 |  | 150 | 44 |  |
| C=CCOC(=O)CC[C@H](NC(=O)[C@H](CC(=O)O)NC(=O)C(=O)[C@H](C)NC(=O)[C@H](C)NC(=O)[C@@H](NC(=O)[C@@H](NC(C)=O)C1CCCC1)C1CCCC1)C(N)=O (Ac-[Gly(cPent)][Gly(cPent)]A[X1]DE(OAll)-NH2) | 80 |  | 100 | 46 | Ratio IC50 [5]: 1.25; inhibition at 25 µM (Plasmodium falciparum [9]): 6% |
| C=CCOC(=O)CC[C@H](NC(=O)[C@H](CC(=O)O)NC(=O)C(=O)[C@H](C)NC(=O)[C@H](C)NC(=O)[C@](C)(CC(C)C)NC(=O)[C@@H](NC(C)=O)C1CCCC1)C(N)=O (Ac-[Gly(cPent)][αMeL]A[X1]DE(OAll)-NH2) | 5670 | inactive |  |  |  |
| C=CCOC(=O)CC[C@H](NC(=O)[C@H](CC(=O)O)NC(=O)C(=O)[C@H](C)NC(=O)[C@H](C)NC(=O)[C@@H](NC(=O)[C@@H](NC(C)=O)C(CC)CC)[C@@H](C)O)C(N)=O (Ac-[Nva(3-Et)]TA[X1]DE(OAll)-NH2) | 460 |  |  | 8 |  |
| C=CCOC(=O)CC[C@H](NC(=O)[C@H](CC(=O)O)NC(=O)C(=O)[C@H](C)NC(=O)[C@H](C)NC(=O)[C@@H](NC(=O)[C@@H](NC(C)=O)c1ccccc1)[C@@H](C)O)C(N)=O (Ac-[Phg]TA[X1]DE(OAll)-NH2) | 220 |  |  | 9 |  |
| C=CCOC(=O)CC[C@H](NC(=O)[C@H](CC(=O)O)NC(=O)C(=O)[C@H](C)NC(=O)[C@H](C)NC(=O)[C@@H](NC(=O)[C@@H](NC(C)=O)C(C)(C)C)[C@@H](C)O)C(N)=O (Ac-[Tle]TA[X1]DE(OAll)-NH2) | 210 |  |  | 4 |  |
| C=CCOC(=O)CC[C@H](NC(=O)[C@H](CC(=O)O)NC(=O)C(=O)[C@H](C)NC(=O)[C@H](C)NC(=O)[C@@H](NC(=O)[C@H](CC(C)(C)C)NC(C)=O)[C@@H](C)O)C(N)=O (Ac-[tBuAla]TA[X1]DE(OAll)-NH2) | 390 | inactive |  |  |  |
